From ChEMBL document CHEMBL1275275, “Preparation of new polycyclic compounds derived from benzofurans and furochromones. An approach to novel 1,2,3-thia-, and selena-diazolofurochromones of anticipated antitumor activities” (Eur J Med Chem, 2010)
≈ marks a conversion by molar mass, not a printed value.

Legend:
Type in all cases: functional, cell-based
[1] = tested on: HepG2; assay: Antitumor activity against human HepG2 cells
Summary of the method: (§1)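 In vitro cytotoxicity against human carcinoma cell lines. Surviving fraction was plotted against drug concentration to give survival curves. IC50 was read from these curves as the dose reducing survival to 50%, in µg/ml.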

[2] = tested on: HCT-116; assay: Antitumor activity against human HCT116 cells; summary of the method: as §1
[3] = tested on: HeLa; assay: Antitumor activity against human HeLa cells; summary of the method: as §1
[4] = tested on: MCF7; assay: Antitumor activity against human MCF7 cells
Summary of the method: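 Human MCF-7 breast carcinoma cells treated in vitro across a range of drug concentrations. Surviving fraction plotted against concentration to give survival curves. IC50 (µg/ml), the dose that reduces survival to 50%, read from these curves. Doxorubicin served as reference drug.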

[5] = Homo sapiens, MCF7, read-out: IC50

Row | Structure (SMILES) | IC50 [4, 5] | IC50 ([4]; mcf7) | IC50 [1] | IC50 [2] | IC50 [3]
1 | COc1c2c(cc3occc13)OC(C)(C)c1[se]nnc1-2 | 5.56 µg/mL (≈ 16.6 µM) | – | 11.5 µg/mL (≈ 34.3 µM) | 4.8 µg/mL (≈ 14.3 µM) | 6.02 µg/mL (≈ 18 µM)
2 | COc1c2c(c(OC)c3occc13)OC(C)(C)c1[se]nnc1-2 | 15.8 µg/mL (≈ 43.3 µM) | – | 15.9 µg/mL (≈ 43.5 µM) | 4.65 µg/mL (≈ 12.7 µM) | 4.35 µg/mL (≈ 11.9 µM)
3 | COc1c2c(cc3occc13)OC(C)(C)C/C2=N\NC(N)=O | 10.9 µg/mL (≈ 35.9 µM) | – | – | – | –
4 | CCC1(C)Oc2c(c(OC)c3ccoc3c2OC)-c2nn[se]c21 (stereo not drawn) | 12.7 µg/mL (≈ 33.5 µM) | – | 9.53 µg/mL (≈ 25.1 µM) | 8.92 µg/mL (≈ 23.5 µM) | 6.02 µg/mL (≈ 15.9 µM)
5 | COc1c2c(c(OC)c3occc13)OC1(CCCCC1)c1[se]nnc1-2 | 15 µg/mL (≈ 37 µM) | – | 9.53 µg/mL (≈ 23.5 µM) | 4.19 µg/mL (≈ 10.3 µM) | 5.57 µg/mL (≈ 13.7 µM)
6 | COc1c2c(cc3occc13)OC1(CCCCC1)c1[se]nnc1-2 | 16.5 µg/mL (≈ 44 µM) | – | 14.6 µg/mL (≈ 38.9 µM) | 3.89 µg/mL (≈ 10.4 µM) | 7.24 µg/mL (≈ 19.3 µM)
7 | COc1c2occc2c(OC)c2c(C=C(C)N3CCCCC3)c(C#N)c(=N)oc12 | – | Not Active | 8.46 µg/mL (≈ 21.5 µM) | 4.34 µg/mL (≈ 11 µM) | 4.8 µg/mL (≈ 12.2 µM)
8 | COc1c2c(cc3occc13)OC1(CCCCC1)C/C2=N\NC(N)=O | 14 µg/mL (≈ 40.8 µM) | – | – | – | –
9 | COc1cccc2c1C(=O)c1c(O)c3c(c(O)c1C2=O)C[C@@](O)(C(=O)CO)C[C@@H]3O[C@H]1C[C@H](N)[C@H](O)[C@H](C)O1 [DOXORUBICIN] | – | – | 3.73 µg/mL (≈ 6.86 µM) | 3.73 µg/mL (≈ 6.86 µM) | 4.19 µg/mL (≈ 7.71 µM)

Second part, led by results:

Row | IC50 [4, 5] | IC50 ([4]; mcf7) | Structure (SMILES) | IC50 [1] | IC50 [2] | IC50 [3]
10 | 15.5 µg/mL (≈ 36.1 µM) | – | COc1c(C(/C=C(\C)N2CCCC2)=C2C(=O)c3ccccc3C2=O)c(O)cc2occc12 | – | – | –
11 | 8.61 µg/mL (≈ 22.7 µM) | – | COc1c2occc2c(OC)c2c(C=C(C)N3CCCC3)c(C#N)c(=N)oc12 | 10.9 µg/mL (≈ 28.7 µM) | 4.8 µg/mL (≈ 12.7 µM) | 5.11 µg/mL (≈ 13.5 µM)
12 | 10.6 µg/mL (≈ 28.4 µM) | – | COc1c2c(c(OC)c3occc13)OC1(CCCCC1)C/C2=N\NC(N)=O | 8.61 µg/mL (≈ 23.1 µM) | 4.04 µg/mL (≈ 10.8 µM) | 4.19 µg/mL (≈ 11.2 µM)
13 | 13.2 µg/mL (≈ 28.7 µM) | – | COc1c(C(/C=C(\C)N2CCCC2)=C2C(=O)c3ccccc3C2=O)c(O)c(OC)c2occc12 | – | – | –
14 | 13.9 µg/mL (≈ 40 µM) | – | CCC1(C)C/C(=N\NC(N)=O)c2c(c(OC)c3occc3c2OC)O1 (stereo not drawn) | – | – | –
15 | 14.9 µg/mL (≈ 41.6 µM) | – | COc1c2c(c(OC)c3occc13)OC1(CCCCC1)c1snnc1-2 | – | – | –
16 | 15.9 µg/mL (≈ 48.4 µM) | – | COc1c2c(cc3occc13)OC1(CCCCC1)c1snnc1-2 | – | – | –
17 | 20.8 µg/mL (≈ 62.4 µM) | – | COc1c2c(c(OC)c3occc13)OC(C)(C)C/C2=N\NC(N)=O | – | – | –
